High-throughput results (PubChem)
M18AAP inhibitor: blocks P. falciparum M18 aspartyl aminopeptidase; recombinant PfM18AAP, H-Glu-NHMec fluorogenic cleavage; inhibition, % at 7.35 µM; 290,000 tested, 1.2% active; AID 1822;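 active means inhibition above the campaign mean inhibition over all tested compounds plus 3 SD, cut at about 28% in these data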;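 further: 0% = plate median of test compound wells and 100% = 2 mM ZnCl2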
GAA850 FXN act: increases GAA850 frataxin promoter reporter activity; activation, % at 6 µM; 360,000 tested, 0.56% active; AID 540364; HEK293 lucGAA850 FXN promoter luciferase reporter, 24 h; percent of 10 µM SAHA response;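 active means activation above the average of all compounds screened plus 3 SD, cutoff fixed separately per campaign, cut at about 7.5% in these data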;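 further: 0% = DMSO wells and 100% = 10 µM SAHA wells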
HDAC3 inhib: blocks human histone deacetylase 3 | inhibition, % at 8.3 µM | O15379 | recombinant HDAC3, fluorogenic peptide/trypsin coupled, fluorescence | 320,000 tested, 0.15% active; in the data active means inhibition above about 26%, passing the limit was not always enough
AHR act: activators of human aryl hydrocarbon receptor; activation, % at 5 µM; AID 2796; AHR-responsive luciferase reporter cells, luminescence; P35869; 320,000 tested, 2.5% active; in the data active means activation above about 47%;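 further: 0% = vehicle wells and 100% = reference agonist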
Target sequence (P35869 whole entry, looked up): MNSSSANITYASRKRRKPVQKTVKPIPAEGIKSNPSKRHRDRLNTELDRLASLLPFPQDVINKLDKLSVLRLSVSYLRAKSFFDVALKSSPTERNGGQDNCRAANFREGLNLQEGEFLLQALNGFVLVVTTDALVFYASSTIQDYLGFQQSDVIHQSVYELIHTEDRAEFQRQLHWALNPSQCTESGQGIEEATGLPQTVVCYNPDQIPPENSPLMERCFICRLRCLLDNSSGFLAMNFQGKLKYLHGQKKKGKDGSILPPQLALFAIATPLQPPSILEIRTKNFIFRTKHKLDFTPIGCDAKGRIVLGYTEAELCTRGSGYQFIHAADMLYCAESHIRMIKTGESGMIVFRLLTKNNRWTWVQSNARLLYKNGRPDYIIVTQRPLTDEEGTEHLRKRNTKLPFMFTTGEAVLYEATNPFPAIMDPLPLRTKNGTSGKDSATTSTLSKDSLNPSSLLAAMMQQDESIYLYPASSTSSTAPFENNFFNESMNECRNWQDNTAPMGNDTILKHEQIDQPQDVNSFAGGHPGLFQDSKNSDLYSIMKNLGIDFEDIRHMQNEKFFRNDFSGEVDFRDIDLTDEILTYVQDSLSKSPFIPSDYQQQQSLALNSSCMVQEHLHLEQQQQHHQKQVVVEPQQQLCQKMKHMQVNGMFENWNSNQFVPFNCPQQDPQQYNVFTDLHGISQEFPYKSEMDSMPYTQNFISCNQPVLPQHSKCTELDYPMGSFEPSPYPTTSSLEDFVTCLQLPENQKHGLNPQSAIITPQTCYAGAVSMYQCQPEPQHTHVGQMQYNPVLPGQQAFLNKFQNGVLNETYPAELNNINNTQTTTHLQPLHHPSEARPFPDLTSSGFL
Fh CTSL1 inh: blocks F. hepatica cathepsin L1 in PFM18AAP counter-screen | recombinant F. hepatica cathepsin L1, Z-Leu-Arg-MCA fluorescence | inhibition, % at 5.96 µM | 300,000 tested, 0.49% active | AID 1906;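 active means inhibition above the mean of all tested compounds plus 3 SD, set per screening campaign, cut at about 17% in these data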;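 further: 0% = plate median of test compound wells and 100% = 1 µM Z-Phe-Ala-diazomethylketone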
SENP1 inh: SENP1 (human) catalytic domain inhibition. recombinant SENP1 catalytic domain, CyPet-SUMO1-YPet FRET cleavage. AID 624204. inhibition, % at 10 µM. 360,000 tested, 0.21% active;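 active means inhibition at least 30% at 10 µM, raw YFP signal under a set limit, fluorescence ratio 0.5 to 1.5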;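 further: 0% = enzyme with DMSO and 100% = no enzyme wells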
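Test system: hSENP1 catalytic domain, recombinant; Amount: 20 pM final SENP1 enzyme; Medium: Tris pH 8 buffer plus EDTA, NaCl, BME, BSA, NP40, catalase; Schedule: 50 min enzyme reaction, room temperature, light-protected; Technique: FRET fluorescence in CFP and YFP emission channels; Controls: no-enzyme wells low, DMSO-plus-enzyme wells high control.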
The depositor's hits bear a star; ? = inconclusive; nt = no result given. Compounds with a hit are over-represented: about 4.2% of the library has one in this group of screens.

SMILES | M18AAP inhibitor | GAA850 FXN act | HDAC3 inhib | AHR act | Fh CTSL1 inh | SENP1 inh
Cc1ccc(S(=O)(=O)N(OCc2ccccc2)C(C)C(=O)O)cc1 (stereo unspecified) | nt | -1 | 0 | -3 | -3 | 2
COC(=O)/C=c1/s/c(=C(/C#N)C(=O)N2CCOCC2)n(-c2ccccc2)c1=O | 9 | 2 | 2 | 2 | -2 | 2
C[C@H](CO)N1C[C@H](C)[C@@H](CN(C)Cc2ccccn2)Oc2ncc(Br)cc2C1=O | nt | 1 | nt | nt | nt | 0
c1cncc(-c2noc(-c3cccc4ccccc34)n2)c1 | -4 | 3 | -2 | 59* | 0 | 0
O=C(Nc1cccc2c1C(=O)NC2=O)c1cccnc1Cl | 10 | 1 | -8 | -8 | -2 | -1
Cc1nc(-c2ccc(F)cc2)c(CC(=O)Nc2ccc(C)c(S(=O)(=O)N3CCOCC3)c2)s1 | 3 | 1 | 3 | 4 | -2 | -4
O=C(NN=Cc1ccc2c(c1)OCO2)c1ccccc1 | nt | 3 | nt | nt | nt | 1
COCCCOc1ccnc(CS(=O)c2nc3ccccc3[nH]2)c1C (stereo unspecified) | 31* | -1 | -2 | 12 | 0 | -6
O=C(/C=C/c1c(F)cccc1Cl)Nc1cccnc1 | 5 | 3 | 6 | 50* | 4 | -3
COC(=O)C1C/C(=N/NS(=O)(=O)c2ccc(C)cc2)CS1 (stereo unspecified) | 7 | 1 | -9 | nt | nt | 3
O=C(Nc1cccc(C(F)(F)F)c1)c1cccnc1NCCO | -5 | -1 | 12 | 52* | 2 | -1
N#CC(C#N)=NNc1ccc([N+](=O)[O-])cc1 | 6 | -2 | 13 | 0 | 24* | 14
O=C(COc1ccccc1[N+](=O)[O-])Nc1ccc(Br)cc1 | 4 | 4 | -2 | 53* | 0 | 1
Cc1ccccc1Oc1ncnc2oc(-c3ccccc3)cc12 | -3 | 1 | 2 | -2 | -5 | -21
O=C(Nc1ccc2c(c1)oc1ccccc12)C1CC1 | 0 | 1 | 2 | 74* | 0 | 1
COc1cccc(CNc2ncnc3cc(Cl)ccc23)c1 | -4 | 1 | nt | nt | nt | 0
NNC(=O)c1nc(Cl)c(Cl)c(N)c1Cl | 0 | 1 | -1 | 77* | 3 | 4
Cn1c2ccc(Br)cc2c2nnc(SCC(=O)O)nc21 | 8 | 2 | 3 | 54* | -3 | 1
COc1cccc(/C=N/Nc2nc(N3CCCC3)nc(N3CCCC3)n2)c1O | 5 | -2 | -3 | 18 | 2 | 1
COc1ccc(CCNC(=O)Oc2ccccc2)cc1OC | -8 | -1 | -3 | 0 | 18* | 1
COc1ccc(-n2nc3ccccc3n2)cc1 | -1 | 4 | 3 | 17 | -1 | -4
O=C(O)c1cccc(N2C(=O)/C(=C/c3ccc([N+](=O)[O-])cc3)C=C2c2ccccc2)c1 | -2 | 3 | -1 | -14 | 2 | 32*
Cc1nc(SCc2nc3cc(Cl)c(F)cc3[nH]2)c2oc3ccccc3c2n1 | nt | -1 | 12 | 0 | nt | -32
COc1ccccc1NC(=O)c1c([N+](=O)[O-])cnn1C | 0 | 0 | 7 | 61* | -1 | 2
COC(=O)c1sccc1NC(=O)c1ccc(C)s1 | -3 | 1 | 0 | 50* | 1 | -2
SMILES | M18AAP inhibitor | GAA850 FXN act | HDAC3 inhib | AHR act | Fh CTSL1 inh | SENP1 inh
COc1ccccc1C(=O)Nc1cc(Cl)ccc1-n1cncn1 | -1 | 4 | 2 | 49* | 0 | -2
O=C(Nc1cccc(O)c1)c1c(O)c2ccccc2[nH]c1=O | 7 | 3 | -8 | 30 | 3 | -1
C=CCSc1nc(-c2ccc(OC)cc2)c(C#N)c(=O)n1CC=C | 1 | -2 | nt | nt | nt | 0
COc1ccc(CN=Cc2c(O)[nH]c3ccccc23)cc1 | 5 | 2 | 7 | 24 | 21* | -1
O=C(Nc1ccc2c(c1)OCO2)c1cnccn1 | 2 | 4 | 7 | 66* | -1 | 2
CCOC(=O)C1(C)CCCN(C(=O)c2snnc2C)C1 (stereo unspecified) | nt | 0 | nt | nt | nt | 0
COc1ccccc1COC(=O)C(NC(=O)c1ccc(C)cc1)C(C)C (stereo unspecified) | nt | 1 | nt | nt | nt | 2
O=C(N/N=C\c1ccc(-c2ccccc2[N+](=O)[O-])o1)C1COc2ccccc2O1 (stereo unspecified) | 9 | 1 | 8 | 65* | -3 | 0
Oc1ccc2ccccc2c1N=Nc1ccccn1 | 10 | 1 | -4 | 74* | 1 | 11
COc1cccc(/C=N/n2c(SC)nnc2-c2ccccc2)c1OC | 2 | 0 | -9 | 61* | -5 | 1
C=CCn1c(SCC(=O)N2CCOCC2)nc2scc(-c3ccco3)c2c1=O | -14 | 2 | 10 | -2 | 5 | -16
NC(Cc1c[nH]c2ccccc12)C(=O)NCc1ccccc1 (stereo unspecified) | -1 | 1 | 4 | 1 | 0 | 1
N#Cc1c(-c2ccc(Cl)cc2)c(-c2ccc(Cl)cc2)nn(CCOC(=O)CCC(=O)O)c1=O | nt | -2 | nt | nt | nt | 2
COc1ccc(NC(=O)c2ccc(OC)c(S(=O)(=O)N3CCCCC3C)c2)cn1 (stereo unspecified) | nt | 1 | -1 | 8 | nt | -1
O=c1c(O[C@@H]2O[C@H](CO)C(O)C2O)c(-c2ccc(O)c(O)c2)oc2cc(O)cc(O)c12 (stereo partly specified) | nt | -1 | ? | 0 | nt | 12
COc1ccccc1CCC(=O)Oc1ccccc1C#N | 8 | 1 | 12 | nt | nt | -3
CCN(CC)CCn1c2ccccc2c2nc3ccccc3nc21 | -3 | 7 | 5 | 64* | 6 | -41
O=C(C#Cc1cccc([N+](=O)[O-])c1)c1ccccc1 | 21 | 0 | -5 | 9 | 22* | 3
CC1(C)OC(=O)C2(Cc3ccccc3N3CCCCC32)C(=O)O1 (stereo unspecified) | 29* | 1 | 0 | 0 | -3 | -1
CC(=O)c1sc2nc(-c3ccco3)ccc2c1N | 18 | 6 | -3 | 0 | 8 | -38
CN(CC(=O)Nc1ccc(Cl)c(C(F)(F)F)c1)C(=O)c1ccc2c(c1)NC(=O)CS2 | nt | 1 | 15 | 3 | nt | 2
COc1cc(OC)c(C(=O)O/N=C(\N)c2ccccc2)cc1OC | 0 | 1 | 2 | 78* | 3 | 2
O=C1CSC(=S)N1/N=C/c1cc(Br)c(O)c(Br)c1 | 40* | 1 | -6 | 0 | 0 | -21
COc1ccc(OC)c(N=c2ssnc2Cl)c1 | 19 | 1 | 12 | 11 | -1 | 3
CCCC(C(=O)Nc1ccncc1)c1ccccc1 (stereo unspecified) | 1 | 0 | 0 | -4 | -1 | -1
CC(C)N(Cc1ccccc1)C(=O)CN1C(=O)NC2(CCCCCC2)C1=O | nt | 0 | 3 | 0 | nt | 0
NC(=O)N1N=C2/C(=C/c3ccccc3)CCCC2C1c1ccccc1 (stereo unspecified) | 0 | -1 | 5 | 59* | 2 | 2
